Assay results: ChEMBL document CHEMBL3098122, “Synthesis, biological activity and structure-activity relationships of new benzoic acid-based protein tyrosine phosphatase inhibitors endowed with insulinomimetic effects in mouse C2C12 skeletal muscle cells” (Eur J Med Chem, 2014)
Activity calls are given as the source filed them. The rule behind the calls is not given here.

Legend:
[1] = biological target: T1, Tyrosine-protein phosphatase non-receptor type 1 (Homo sapiens, UniProt P18031); assay: Noncompetitive inhibition of human recombinant PTP1B expressed in Escherichia coli TB1 using p-nitrophenylphosphate as substrate by Double reciprocal plot analysis
T1 sequence (P18031 whole entry): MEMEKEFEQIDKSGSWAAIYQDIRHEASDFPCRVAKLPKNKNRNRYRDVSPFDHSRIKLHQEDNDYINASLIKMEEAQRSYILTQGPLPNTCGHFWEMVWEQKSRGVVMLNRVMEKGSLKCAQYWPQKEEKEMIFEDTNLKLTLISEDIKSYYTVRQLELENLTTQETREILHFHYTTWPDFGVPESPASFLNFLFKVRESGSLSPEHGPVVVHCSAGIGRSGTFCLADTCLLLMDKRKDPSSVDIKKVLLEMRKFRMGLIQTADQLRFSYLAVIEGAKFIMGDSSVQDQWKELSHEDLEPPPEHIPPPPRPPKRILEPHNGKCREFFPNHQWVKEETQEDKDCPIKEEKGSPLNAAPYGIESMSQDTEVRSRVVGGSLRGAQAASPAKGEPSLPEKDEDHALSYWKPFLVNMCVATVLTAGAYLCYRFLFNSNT
Procedure, shortened: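 PTP1B (human, GST fusion from pGEX-2T in E. coli TB1, thrombin-cleaved, gel-filtered) assayed at 37 °C, pH 7.0 β,β-dimethylglutarate buffer with 1 mM EDTA and 5 mM DTT, p-nitrophenylphosphate at seven final concentrations (0.5–25 mM) with increasing inhibitor; KOH-stopped, A400. Inhibition type from double reciprocal plots; Ki from apparent Km vs inhibitor concentration; triplicate initial rates.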

Homo sapiens [2] = species: Homo sapiens; assay: Selectivity ratio of IC50 for human recombinant LMW-PTP IF1 to IC50 for human recombinant PTP1B
[3] = biological target: T1, Tyrosine-protein phosphatase non-receptor type 1; assay: Inhibition of human recombinant PTP1B expressed in Escherichia coli TB1 using p-nitrophenylphosphate as substrate
Homo sapiens [4] = species: Homo sapiens; assay: Selectivity ratio of IC50 for human recombinant LMW-PTP IF2 to IC50 for human recombinant LMW-PTP IF1
[5] = biological target: T2, Tyrosine-protein phosphatase non-receptor type 1 (Homo sapiens) (UniProt P18031); assay: Reversible inhibition of human recombinant PTP1B expressed in Escherichia coli TB1 using p-nitrophenylphosphate as substrate assessed as residual activity at 25 times IC50 after 1 hr measured after 400 fold dilution
T2 sequence (whole entry): T1 sequence (P18031 whole entry)
Procedure, shortened: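 Reversibility: PTP1B preincubated 1 h at 37 °C with at least 25-fold […], DMSO in controls; mixture then diluted 400-fold in assay buffer and residual activity measured on p-nitrophenylphosphate; three replicates, mean ± SE.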

Homo sapiens [6] = species: Homo sapiens; assay: Selectivity ratio of IC50 for TC-PTP (unknown origin) to IC50 for human recombinant PTP1B
Procedure, shortened: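 Commercial T-cell PTP assayed on p-nitrophenylphosphate at 37 °C, pH 7.0 β,β-dimethylglutarate buffer with 1 mM EDTA and 5 mM DTT; stopped with 1 M KOH, absorbance at 400 nm; IC50 from ratio of activity with and without inhibitor versus inhibitor concentration. Ratio lines pair this with recombinant human PTP1B measured the same way.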

[7] = biological target: T3, Tyrosine-protein phosphatase non-receptor type 1 (Mus musculus) (UniProt P35821); assay: Inhibition of PTP1B in mouse C2C12 cells assessed as increase of insulin receptor beta phosphorylation at 25 uM after 90 mins; type: cell-based
T3 sequence (whole entry): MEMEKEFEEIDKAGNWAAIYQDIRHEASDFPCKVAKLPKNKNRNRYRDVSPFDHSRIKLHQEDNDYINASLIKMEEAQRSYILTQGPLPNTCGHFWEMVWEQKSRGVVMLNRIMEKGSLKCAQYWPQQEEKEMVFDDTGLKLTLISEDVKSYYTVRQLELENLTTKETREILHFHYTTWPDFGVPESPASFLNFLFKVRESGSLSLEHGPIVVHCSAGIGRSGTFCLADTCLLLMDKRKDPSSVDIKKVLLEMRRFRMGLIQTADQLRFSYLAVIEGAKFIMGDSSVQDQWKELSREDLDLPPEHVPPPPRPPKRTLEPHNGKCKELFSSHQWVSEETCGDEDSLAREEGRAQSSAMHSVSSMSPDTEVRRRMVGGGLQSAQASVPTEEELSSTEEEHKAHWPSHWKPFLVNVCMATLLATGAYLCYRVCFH
Procedure, shortened: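 Differentiated, 20 h serum-starved C2C12 myotubes exposed to 25 µM compound (DMSO 1.2% final) for 90 min at 37 °C, insulin 10 nM 30 min as positive control; lysates run on SDS-PAGE, Western blot for phospho-insulin receptor β with actin loading control, densitometry; three replicates, p<0.05 versus control.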

[8] = biological target: T3, Tyrosine-protein phosphatase non-receptor type 1 (Mus musculus); assay: Inhibition of PTP1B in mouse C2C12 cells assessed as increase of 2-deoxy-D-1,2-[3H]-glucose at 25 uM after 90 mins by beta-scintillation counting; type: cell-based
Procedure, shortened: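 Serum-starved differentiated C2C12 myotubes treated 90 min with 25 µM compound (1.2% DMSO) or 30 min with 10 nM insulin, then 0.1 µCi 2-deoxy-D-[1,2-3H]glucose in Ringer-Hepes for 15 min at 37 °C; cold PBS wash, 0.2 M NaOH lysis, scintillation counting normalized to Bradford protein; three replicates.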

[9] = biological target: T4, Tyrosine-protein phosphatase non-receptor type 2 (Homo sapiens, UniProt P17706); assay: Inhibition of TC-PTP (unknown origin) purchased from New England Biolabs using p-nitrophenylphosphate as substrate
T4 sequence (P17706 whole entry): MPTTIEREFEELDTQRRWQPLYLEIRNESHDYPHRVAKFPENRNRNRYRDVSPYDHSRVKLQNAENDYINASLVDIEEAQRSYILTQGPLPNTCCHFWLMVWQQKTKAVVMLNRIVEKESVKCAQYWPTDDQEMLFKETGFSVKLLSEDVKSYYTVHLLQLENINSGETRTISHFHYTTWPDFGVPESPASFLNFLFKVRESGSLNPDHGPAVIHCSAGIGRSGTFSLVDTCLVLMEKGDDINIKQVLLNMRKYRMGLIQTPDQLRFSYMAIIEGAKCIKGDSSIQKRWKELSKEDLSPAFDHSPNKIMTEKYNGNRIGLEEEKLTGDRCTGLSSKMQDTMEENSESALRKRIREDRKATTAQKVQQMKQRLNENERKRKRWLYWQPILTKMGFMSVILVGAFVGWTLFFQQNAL

[10] = biological target: T5, Low molecular weight phosphotyrosine protein phosphatase (Homo sapiens, UniProt P24666); assay: Inhibition of human recombinant LMW-PTP IF2 expressed in Escherichia coli TB1 using p-nitrophenylphosphate as substrate
T5 sequence (P24666 whole entry): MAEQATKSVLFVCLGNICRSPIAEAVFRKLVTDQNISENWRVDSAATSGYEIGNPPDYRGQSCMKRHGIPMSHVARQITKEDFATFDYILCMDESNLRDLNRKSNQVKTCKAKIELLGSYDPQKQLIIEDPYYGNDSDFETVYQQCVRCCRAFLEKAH

Homo sapiens [11] = species: Homo sapiens; assay: Selectivity ratio of IC50 for human recombinant LMW-PTP IF2 to IC50 for human recombinant PTP1B
[12] = biological target: T5, Low molecular weight phosphotyrosine protein phosphatase; assay: Inhibition of human recombinant LMW-PTP IF1 expressed in Escherichia coli TB1 using p-nitrophenylphosphate as substrate
[13] = Cytotoxicity against mouse C2C12 cells expressing PTP1B, TC-PTP, LMW-PTP and insulin receptor assessed as cell viability after 2 hrs by MTT assay; type: cell-based; set-up: concentration or dose not given beside the values; conditions: read-out: Activity
Procedure, shortened: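 C2C12 myoblasts differentiated 4 days in DMEM with 2% horse serum, serum-starved 20 h; myotubes then given MTT (0.5 mg/ml final) for 2 h at 37 °C, lysed in DMSO, formazan read at 570 nm; three replicates relative to control.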

Ki [1]: 1.4 µM
Ratio IC50 (Homo sapiens [2]): > 2
IC50 [3]: 1.1 µM
Ratio IC50 (Homo sapiens [4]): > 2
Activity [5]: 80%
Ratio IC50 (Homo sapiens [6]): 2
inhibition [7]: Active
inhibition [8]: Active
IC50 [9]: 3.5 µM
IC50 [10]: > 50 µM
Ratio IC50 (Homo sapiens [11]): > 2
IC50 [12]: 10.8 µM
SMILES: COc1cc(/C=C2\SC(=O)N(Cc3ccc(C(=O)O)cc3)C2=O)ccc1OCCc1ccccc1
viability at 2 h [13]: ≥ 80%
